From ChEMBL document CHEMBL1134514, “Synthesis of novel gamma-aminobutyric acid (GABA) uptake inhibitors. 5.(1) Preparation and structure-activity studies of tricyclic analogues of known GABA uptake inhibitors” (J Med Chem, 2001)

Columns and labels:
[1] = biological target: T1, GABA transporter (Mus musculus) (UniProt P31650+P31651+P31649+P31648); experiment: In vivo anticonvulsant effect measured as rotarod in mice after ip administration; type: functional, organism-based
Method in brief: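 Mice pretrained 2 min on rotarod (6 rpm, 3 cm rod), then dosed ip. On testing, a mouse that fell was placed back on the rod. Testing ended at 10 failures or after 2 min. ED50 in mg/kg.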

[2] = biological target: T1, GABA transporter (Mus musculus); experiment: In vivo anticonvulsant effect measured as inhibition of DMCM -induced seizures in mice after ip administration.; type: functional, organism-based
Method in brief: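 Female NMRI mice given test drug ip 30 min before DMCM 15 mg/kg ip. Observed for 30 min for clonic seizures and death, N = 5-10 per dose. ED50 in mg/kg.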

GABA transporter = GABA transporter (Rattus norvegicus, UniProt P31647+P23978+P31646+P48056); experiment: In vitro inhibition of [3H]GABA uptake in rat synaptosomes was determined; type: functional, subcellular, Brain
Method in brief: (§1)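 Rat forebrain homogenized in ice-cold 0.32 M sucrose, spun 10 min at 600 g, 4 °C; pellet resuspended in pH 7.4 phosphate/NaCl/glucose buffer. Synaptosomes (0.1 mg protein) preincubated with test substance 8 min at 30 °C, then [3H]-GABA (0.9 nM final) plus unlabeled GABA (0.9 nM final) for 8 min. Filtration on glass fiber, ice-cold saline washes, scintillation counting. IC50 as mean of two determinations.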

[3] = biological target: T1, GABA transporter (Mus musculus); experiment: Ratio for ED50 values for inhibition of rotarod to inhibition of DMCM-induced convulsions in mice; type: functional
Method in brief: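 Protective index is the rotarod ED50 divided by the ED50 for inhibiting DMCM (15 mg/kg ip) clonic seizures. Both were measured in mice after ip dosing.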

Rattus norvegicus [4] = organism: Rattus norvegicus; experiment: In vitro inhibition of [3H]GABA uptake in rat synaptosomes was determined; No activity; type: functional, Brain
Rattus norvegicus [5] = organism: Rattus norvegicus; experiment: In vitro inhibition of [3H]GABA uptake determined; type: functional; method in brief: as §1

| Structure (SMILES) | ED50 [1] | ED50 [2] | IC50 (GABA transporter) | Protective index [3] | IC50 (Rattus norvegicus [4]) | IC50 (Rattus norvegicus [5]) |
| --- | --- | --- | --- | --- | --- | --- |
| Cl.O=C(O)[C@@H]1CCCN(CCOCCN2c3ccccc3C=Cc3ccccc32)C1 | > 30 mg/kg | 30 mg/kg | 647 nM | > 1 | – | – |
| O=C(O)C1CCCN(CCOC2c3ccccc3-c3ccccc32)C1 (stereo not drawn) | – | – | – | – | Not Active | – |
| Cl.O=C(O)[C@@H]1CCCN(CCOCCN2c3ccccc3Oc3ccccc32)C1 | – | – | 14600 nM | – | – | – |
| Cl.O=C(O)[C@@H]1CCCN(CCOCCC(c2ccccc2)c2ccccc2)C1 | – | – | 55 nM | 5.3 | – | – |
| Cl.O=C(O)[C@@H]1CCCN(CCOCCN2c3ccccc3CCc3ccccc32)C1 | 85 mg/kg | 15 mg/kg | 184 nM | 5.7 | – | – |
| O=C(O)[C@@H]1CCCN(CCOC=C(c2ccccc2)c2ccccc2)C1 | – | – | – | – | – | 87 nM |
| Cl.O=C(O)[C@H]1CCCN(CCOC/C=C2\c3ccccc3CCc3ccc(Cl)cc32)C1 | > 60 mg/kg | 50 mg/kg | 2495 nM | > 1.2 | – | – |
| Cl.O=C(O)[C@@H]1CCCN(CCON=C(c2ccccc2)c2ccccc2)C1 | – | – | 82 nM | – | – | – |
| Cl.O=C(O)[C@@H]1CCCN(CCOCCN(c2ccccc2)c2ccccc2)C1 | – | – | 90 nM | 1.6 | – | – |
| O=C(O)C1CCCN(CCOC2c3ccccc3C=Cc3ccccc32)C1 (stereo not drawn) | – | – | 2500 nM | – | – | – |
| Cl.O=C(O)C1CCCN(CCOC(c2ccccc2)c2ccccc2)C1 (stereo not drawn) | – | – | 1370 nM | – | – | – |
| O=C(O)C1CCCN(CCC=C2c3ccccc3CCc3ccccc32)C1 (stereo not drawn) | > 60 mg/kg | > 60 mg/kg | 13600 nM | – | – | – |
| Cl.O=C(O)[C@@H]1CCCN(CCON=C2c3cc(Cl)ccc3CCc3ccc(Cl)cc32)C1 | 40 mg/kg | 35 mg/kg | 5509 nM | 1.1 | – | – |
| O=C(O)[C@@H]1CCCN(CCOC=C2c3ccccc3CCc3ccccc32)C1 | – | – | – | – | – | 2180 nM |
| Cl.O=C(O)[C@@H]1CCCN(CCOCCN2c3ccccc3CCc3ccc(F)cc32)C1 | – | – | 265 nM | – | – | – |
| Cl.O=C(O)[C@@H]1CCCN(CCOCCN2c3ccccc3CCc3ccc(Cl)cc32)C1 | > 30 mg/kg | 15 mg/kg | 74 nM | > 2 | – | – |

| Structure (SMILES) | ED50 [1] | ED50 [2] | IC50 (GABA transporter) | Protective index [3] | IC50 (Rattus norvegicus [4]) | IC50 (Rattus norvegicus [5]) |
| --- | --- | --- | --- | --- | --- | --- |
| Cl.O=C(O)[C@@H]1CCCN(CCOCCN2c3ccccc3Sc3ccc(C(F)(F)F)cc32)C1 | > 60 mg/kg | 38 mg/kg | 105 nM | > 1.6 | – | – |
| Cl.O=C(O)[C@@H]1CCCN(CCOCCCN2c3ccccc3CCc3ccccc32)C1 | > 60 mg/kg | 50 mg/kg | 696 nM | > 1.2 | – | – |
| Cl.O=C(O)[C@@H]1CCCN(CCOCCN2c3ccccc3Sc3ccccc32)C1 | 54 mg/kg | 30 mg/kg | 308 nM | 1.8 | – | – |
| Cl.O=C(O)C1=CCCN(CCOCCN2c3ccccc3CCc3ccccc32)C1 | 21 mg/kg | 7.3 mg/kg | 644 nM | 2.9 | – | – |
| Cl.O=C(O)[C@H]1CCCN(CCOCC=C2c3ccccc3CCc3ccccc32)C1 | > 100 mg/kg | 30 mg/kg | 770 nM | > 3.3 | – | – |
| Cl.O=C(O)[C@@H]1CCCN(CCOCCN2c3ccccc3CCCc3ccccc32)C1 | – | 60 mg/kg | 851 nM | > 1.5 | – | – |
| Cl.O=C(O)[C@@H]1CCCN(CCOCCN2c3cc(Cl)ccc3CCc3ccc(Cl)cc32)C1 | > 100 mg/kg | 45 mg/kg | 68 nM | > 2.2 | – | – |
| Cl.O=C(O)[C@H]1CCCN(CCOCCC2c3ccccc3CCc3ccccc32)C1 | > 60 mg/kg | 23 mg/kg | 561 nM | > 2.6 | – | – |
| Cl.O=C(O)[C@@H]1CCCN(CCON=C2c3ccccc3CCc3ccccc32)C1 | > 100 mg/kg | 30 mg/kg | 1161 nM | > 3.3 | – | – |
| O=C(O)[C@@H]1CCCN(CCC=C2c3ccccc3-c3ccccc32)C1 | – | – | 2018 nM | – | – | – |
| Cl.O=C(O)[C@@H]1CCCN(CCCOCC=C2c3ccccc3CCc3ccccc32)C1 | > 150 mg/kg | 60 mg/kg | 460 nM | > 2.5 | – | – |
| Cl.O=C(O)CC1CCN(CCOCCN2c3ccccc3CCc3ccccc32)C1 (stereo not drawn) | 100 mg/kg | 31 mg/kg | 51 nM | 3.2 | – | – |
| Cl.O=C(O)C1=CCCN(CCOCCC2c3ccccc3CCc3ccccc32)C1 | – | – | 1202 nM | – | – | – |
| Cl.O=C(O)[C@@H]1CCCN(CCOCCn2c3ccccc3c3ccccc32)C1 | – | – | > 40000 nM | – | – | – |
| O=C(O)[C@@H]1CCCN(CCOCCN2c3ccc(Br)cc3CCc3cc(Br)ccc32)C1 | – | – | – | – | – | 1030 nM |
| Cl.O=C(O)[C@@H]1CCCN(CCOCCN2c3ccc(F)cc3CCc3cc(F)ccc32)C1 | – | – | 248 nM | – | – | – |
